Experimental data reported in ChEMBL document CHEMBL3102812 (J Med Chem, 2013).
Converted amounts (≈) assume the structure as drawn. The source made the active and inactive calls. The rule behind the calls is not given here.

System: Trypanosoma cruzi
Test: Antitrypanosomal activity against Trypanosoma cruzi Tulahuen 6 infected in Swiss mouse assessed as mouse survival at 20 mg/kg, po qd administered on day 8 post-infection measured on same day by microscopic analysis
Type: functional, organism-based
Design: dose 20 mg/kg
Conditions: not given

SMILES	Activity
FC(F)(F)c1ccc(N(c2cccnc2)C2CCN(c3ccc(C(F)(F)F)cn3)CC2)cc1	Active
CC[C@@H]([C@H](C)O)n1ncn(-c2ccc(N3CCN(c4ccc(OC[C@@H]5CO[C@@](Cn6cncn6)(c6ccc(F)cc6F)C5)cc4)CC3)cc2)c1=O [POSACONAZOLE]	Active
O=C(C(c1ccc(Cl)cc1)c1cccnc1)N1CCN(c2ccc(C(F)(F)F)cc2)CC1 (racemic)	Active

System: Trypanosoma cruzi
Test: Antitrypanosomal activity against Trypanosoma cruzi Tulahuen 6 infected in Swiss mouse assessed as mouse survival at 10 mg/kg, po qd administered on day 8 post-infection for 20 days measured on day 28 post-infection by microscopic analysis
Type: functional, organism-based
Design: dose 10 mg/kg
Conditions: not given
Procedure, shortened: (§1)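 Outbred female Swiss mice (~8 weeks) infected with mouse-passaged Tulahuen TcVI trypomastigotes; oral dosing once daily for 20 days from day 8 post-infection, suspension in 0.5% HPMC, 0.4% Tween 80, 0.5% benzyl alcohol, 5% DMSO in water; blood parasitemia by microscopy (LOD 20 000 parasites/mL); mice with recurring parasitemia euthanized; survival counted per starting group; 10-day untreated period days 28–37.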

SMILES	Activity
CC[C@@H]([C@H](C)O)n1ncn(-c2ccc(N3CCN(c4ccc(OC[C@@H]5CO[C@@](Cn6cncn6)(c6ccc(F)cc6F)C5)cc4)CC3)cc2)c1=O [POSACONAZOLE]	Active

System: not listed separately
Test: Partition coefficient, log D of the compound at pH 7.4 by chromatographic method
Conditions: octanol/water

SMILES	chromatographic logD
FC(F)(F)c1ccc(N(c2cccnc2)C2CCN(c3ccc(Cl)cc3)CC2)cc1	> 5.3
CS(=O)(=O)c1ccc(N2CCN(C(=O)C(c3ccc(C#N)cc3)c3cccnc3)CC2)cc1 (centres undefined)	2.4
O=C(C(c1ccc(Cl)cc1)c1cccnc1)N1CCN(c2ccc(C(F)(F)F)cn2)CC1 (centres undefined)	4.2
FC(F)(F)c1ccc(N(c2cccnc2)C2CCN(c3ccc(C(F)(F)F)cn3)CC2)cc1	> 5.3
O=C(C(c1ccc(Cl)cc1)c1cccnc1)N1CCN(c2ccc(C(F)(F)F)cc2)CC1 (racemic)	4.5

System: not listed separately
Test: Kinetic aqueous solubility of the compound in phosphate buffer at pH 6.5 by nephelometric analysis
Conditions: not given

SMILES	solubility kinetic
FC(F)(F)c1ccc(N(c2cccnc2)C2CCN(c3ccc(Cl)cc3)CC2)cc1	< 1.6 µg/mL
CS(=O)(=O)c1ccc(N2CCN(C(=O)C(c3ccc(C#N)cc3)c3cccnc3)CC2)cc1 (centres undefined)	3.1 µg/mL (≈ 6.73 µM)
O=C(C(c1ccc(Cl)cc1)c1cccnc1)N1CCN(c2ccc(C(F)(F)F)cn2)CC1 (centres undefined)	3.1 µg/mL (≈ 6.73 µM)
FC(F)(F)c1ccc(N(c2cccnc2)C2CCN(c3ccc(C(F)(F)F)cn3)CC2)cc1	< 1.6 µg/mL
O=C(C(c1ccc(Cl)cc1)c1cccnc1)N1CCN(c2ccc(C(F)(F)F)cc2)CC1 (racemic)	1.6 µg/mL (≈ 3.48 µM)

Molecular target: Cytochrome P450 3A4 (Homo sapiens, UniProt P08684)
Test: Inhibition of CYP3A4 in human liver microsomes assessed as 6beta-hydroxylation of testosterone
Conditions: not given

Sequence of Cytochrome P450 3A4 (P08684 whole entry): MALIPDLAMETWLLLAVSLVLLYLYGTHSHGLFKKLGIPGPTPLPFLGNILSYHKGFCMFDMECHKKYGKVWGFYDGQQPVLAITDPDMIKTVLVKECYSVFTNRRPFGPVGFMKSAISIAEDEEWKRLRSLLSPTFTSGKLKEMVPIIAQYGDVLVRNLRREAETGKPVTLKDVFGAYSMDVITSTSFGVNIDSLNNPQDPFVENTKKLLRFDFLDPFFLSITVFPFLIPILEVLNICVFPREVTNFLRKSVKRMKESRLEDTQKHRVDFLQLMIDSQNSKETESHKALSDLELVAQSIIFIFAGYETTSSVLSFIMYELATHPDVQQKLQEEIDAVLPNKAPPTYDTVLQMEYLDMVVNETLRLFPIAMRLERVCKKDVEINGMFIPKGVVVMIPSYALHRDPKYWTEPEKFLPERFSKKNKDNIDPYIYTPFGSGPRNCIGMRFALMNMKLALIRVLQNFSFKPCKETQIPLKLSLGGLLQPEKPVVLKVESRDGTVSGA

SMILES	IC50
CS(=O)(=O)c1ccc(N2CCN(C(=O)C(c3ccc(C#N)cc3)c3cccnc3)CC2)cc1 (centres undefined)	> 20 µM
O=C(C(c1ccc(Cl)cc1)c1cccnc1)N1CCN(c2ccc(C(F)(F)F)cn2)CC1 (centres undefined)	7 µM
O=C(C(c1ccc(Cl)cc1)c1cccnc1)N1CCN(c2ccc(C(F)(F)F)cc2)CC1 (racemic)	16 µM

System: Trypanosoma cruzi
Test: Antitrypanosomal activity against Trypanosoma cruzi Tulahuen 6 infected in Swiss mouse assessed as mouse survival at 20 mg/kg, po qd administered on day 8 post-infection for 20 days followed by 10 days non-treatment measured on day 37 post-infection by microscopic analysis
Type: functional, organism-based
Design: dose 20 mg/kg
Conditions: not given
Procedure, shortened: as §1

SMILES	Activity
CC[C@@H]([C@H](C)O)n1ncn(-c2ccc(N3CCN(c4ccc(OC[C@@H]5CO[C@@](Cn6cncn6)(c6ccc(F)cc6F)C5)cc4)CC3)cc2)c1=O [POSACONAZOLE]	Active
O=C(C(c1ccc(Cl)cc1)c1cccnc1)N1CCN(c2ccc(C(F)(F)F)cc2)CC1 (racemic)	Active

System: Trypanosoma cruzi
Test: Antitrypanosomal activity against Trypanosoma cruzi Tulahuen 6 amastigotes infected in rat L6 cells after 96 hrs by colorimetric method
Type: functional, organism-based
Conditions: Tulahuen 6, L6, 96 h

SMILES	IC50
CS(=O)(=O)c1ccc(N2CCN(C(=O)C(c3ccc(C#N)cc3)c3cccnc3)CC2)cc1 (centres undefined)	24 nM
O=C(C(c1ccc(Cl)cc1)c1cccnc1)N1CCN(c2ccc(C(F)(F)F)cn2)CC1 (centres undefined)	12 nM
FC(F)(F)c1ccc(N(c2cccnc2)C2CCN(c3ccc(C(F)(F)F)cn3)CC2)cc1	17 nM
CC[C@@H]([C@H](C)O)n1ncn(-c2ccc(N3CCN(c4ccc(OC[C@@H]5CO[C@@](Cn6cncn6)(c6ccc(F)cc6F)C5)cc4)CC3)cc2)c1=O [POSACONAZOLE]	1 nM

System: Mus musculus
Test: Oral bioavailability in Swiss mouse at 20 mg/kg by LC/MS analysis
Type: ADME, organism-based
Conditions: in vivo

SMILES	F
FC(F)(F)c1ccc(N(c2cccnc2)C2CCN(c3ccc(C(F)(F)F)cn3)CC2)cc1	95%

System: Mus musculus
Test: Toxicity in Swiss mouse at 20 mg/kg, po
Conditions: in vivo

SMILES	Activity
CS(=O)(=O)c1ccc(N2CCN(C(=O)C(c3ccc(C#N)cc3)c3cccnc3)CC2)cc1 (centres undefined)	Non-toxic
O=C(C(c1ccc(Cl)cc1)c1cccnc1)N1CCN(c2ccc(C(F)(F)F)cn2)CC1 (centres undefined)	Non-toxic
FC(F)(F)c1ccc(N(c2cccnc2)C2CCN(c3ccc(C(F)(F)F)cn3)CC2)cc1	Non-toxic
CC[C@@H]([C@H](C)O)n1ncn(-c2ccc(N3CCN(c4ccc(OC[C@@H]5CO[C@@](Cn6cncn6)(c6ccc(F)cc6F)C5)cc4)CC3)cc2)c1=O [POSACONAZOLE]	Non-toxic
O=C(C(c1ccc(Cl)cc1)c1cccnc1)N1CCN(c2ccc(C(F)(F)F)cc2)CC1 (racemic)	Non-toxic

System: not listed separately
Test: Half life in Swiss mouse at 20 mg/kg, po by LC/MS analysis
Type: ADME, organism-based
Design: dose 20 mg/kg, route oral
Conditions: in vivo

SMILES	half-life
FC(F)(F)c1ccc(N(c2cccnc2)C2CCN(c3ccc(C(F)(F)F)cn3)CC2)cc1	750 min

System: Mus musculus
Test: Toxicity in Swiss mouse assessed as weight loss at 25 mg/kg, po bid for 2.5 days
Type: organism-based
Design: dose 25 mg/kg, route oral
Conditions: in vivo, 60 h
Procedure, shortened: (§2)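 Acute toxicity by stepwise cumulative oral dosing in two mice per compound: 25 and/or 50 mg/kg twice daily for 2.5 days to […]; animals observed for 1 week after the last dose for adverse effects and weight loss.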

SMILES	Activity
FC(F)(F)c1ccc(N(c2cccnc2)C2CCN(c3ccc(C(F)(F)F)cn3)CC2)cc1	Non-toxic
O=C(C(c1ccc(Cl)cc1)c1cccnc1)N1CCN(c2ccc(C(F)(F)F)cc2)CC1 (racemic)	Non-toxic

System: Trypanosoma cruzi
Test: Antitrypanosomal activity against Trypanosoma cruzi Tulahuen 6 infected in Swiss mouse assessed as reduction in blood parasitemia at 20 mg/kg, po qd administered on day 8 post-infection for 10 days by microscopic analysis
Type: functional, organism-based
Design: dose 20 mg/kg
Conditions: not given
Procedure, shortened: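 Infected Swiss mice dosed orally at 20 mg/kg once daily for up to 10 days starting day 8 pi; blood parasitemia followed by microscopy throughout dosing, scored as cleared or not during the dosing period.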

SMILES	Activity
FC(F)(F)c1ccc(N(c2cccnc2)C2CCN(c3ccc(C(F)(F)F)cn3)CC2)cc1	Active
CC[C@@H]([C@H](C)O)n1ncn(-c2ccc(N3CCN(c4ccc(OC[C@@H]5CO[C@@](Cn6cncn6)(c6ccc(F)cc6F)C5)cc4)CC3)cc2)c1=O [POSACONAZOLE]	Active
O=C(C(c1ccc(Cl)cc1)c1cccnc1)N1CCN(c2ccc(C(F)(F)F)cc2)CC1 (racemic)	Active

System: not listed separately
Test: Half life in Swiss mouse at 2 mg/kg, iv by LC/MS analysis
Type: ADME, organism-based
Design: dose 2 mg/kg, route intravenous
Conditions: in vivo

SMILES	half-life
FC(F)(F)c1ccc(N(c2cccnc2)C2CCN(c3ccc(C(F)(F)F)cn3)CC2)cc1	516 min

System: Trypanosoma cruzi
Test: Antitrypanosomal activity against Trypanosoma cruzi Tulahuen 6 infected in Swiss mouse assessed as mouse survival at 20 mg/kg, po qd administered on day 8 post-infection for 20 days measured on day 28 post-infection by microscopic analysis
Type: functional, organism-based
Design: dose 20 mg/kg
Conditions: not given

SMILES	Activity
O=C(C(c1ccc(Cl)cc1)c1cccnc1)N1CCN(c2ccc(C(F)(F)F)cc2)CC1 (racemic)	Active

System: not listed separately
Test: Kinetic aqueous solubility of the compound in phosphate buffer at pH 2 by nephelometric analysis
Conditions: buffer

SMILES	Kinetic solubility
O=C(C(c1ccc(Cl)cc1)c1cccnc1)N1CCN(c2ccc(C(F)(F)F)cn2)CC1 (centres undefined)	25 µg/mL

Same assay, conditions: phosphate buffer

SMILES	solubility kinetic
FC(F)(F)c1ccc(N(c2cccnc2)C2CCN(c3ccc(Cl)cc3)CC2)cc1	> 100 µg/mL
CS(=O)(=O)c1ccc(N2CCN(C(=O)C(c3ccc(C#N)cc3)c3cccnc3)CC2)cc1 (centres undefined)	25 µg/mL (≈ 54.3 µM)
FC(F)(F)c1ccc(N(c2cccnc2)C2CCN(c3ccc(C(F)(F)F)cn3)CC2)cc1	> 100 µg/mL
O=C(C(c1ccc(Cl)cc1)c1cccnc1)N1CCN(c2ccc(C(F)(F)F)cc2)CC1 (racemic)	> 100 µg/mL

System: not listed separately
Test: Volume of distribution at steady state in Swiss mouse at 2 mg/kg, iv and 20 mg/kg, po by LC/MS analysis
Type: ADME, organism-based
Conditions: in vivo, read-out: Vdss

SMILES	Vd
FC(F)(F)c1ccc(N(c2cccnc2)C2CCN(c3ccc(C(F)(F)F)cn3)CC2)cc1	4.4 L/kg

System: Trypanosoma cruzi
Test: Antitrypanosomal activity against Trypanosoma cruzi Tulahuen 6 infected in Swiss mouse at 20 mg/kg, po qd administered on day 8 post-infection for 20 days followed by 10 days non-treatment period followed by three cycles of immunosuppression measured on day 58 post-infection by PCR analysis
Type: functional, organism-based
Design: dose 20 mg/kg
Conditions: not given

SMILES	Activity
FC(F)(F)c1ccc(N(c2cccnc2)C2CCN(c3ccc(C(F)(F)F)cn3)CC2)cc1	Active
CC[C@@H]([C@H](C)O)n1ncn(-c2ccc(N3CCN(c4ccc(OC[C@@H]5CO[C@@](Cn6cncn6)(c6ccc(F)cc6F)C5)cc4)CC3)cc2)c1=O [POSACONAZOLE]	Active
O=C(C(c1ccc(Cl)cc1)c1cccnc1)N1CCN(c2ccc(C(F)(F)F)cc2)CC1 (racemic)	inactive

System: not listed separately
Test: Plasma clearance in Swiss mouse at 2 mg/kg, iv and 20 mg/kg, po by LC/MS analysis
Type: ADME, organism-based
Conditions: not given

SMILES	clearance
FC(F)(F)c1ccc(N(c2cccnc2)C2CCN(c3ccc(C(F)(F)F)cn3)CC2)cc1	8.1 mL/min/kg

System: Mus musculus
Test: Toxicity in Swiss mouse assessed as weight loss at 50 mg/kg, po bid for 2.5 days
Type: organism-based
Design: dose 50 mg/kg, route oral
Conditions: in vivo, 60 h
Procedure, shortened: as §2

SMILES	Activity
FC(F)(F)c1ccc(N(c2cccnc2)C2CCN(c3ccc(C(F)(F)F)cn3)CC2)cc1	Non-toxic
O=C(C(c1ccc(Cl)cc1)c1cccnc1)N1CCN(c2ccc(C(F)(F)F)cc2)CC1 (racemic)	Non-toxic
